# Reference: ChEMBL document CHEMBL5352422, “Development of l-Dopa-containing diketopiperazines as blood-brain barrier shuttle” (Eur J Med Chem, 2022)
# Activity calls are given as the source filed them. The calls are words filed in the database; no cut-off is given here. Where a SMILES comes first, the peptide text is derived from it. [ ]: non-standard residue; d: D form. Dopa = N[C@@H](Cc1ccc(O)c(O)c1)C(=O)O
# Legend:
# [1] = Apparent permeability of the compound across apical side to basolateral side in human Caco-2 cells measured upto 180 mins by HPLC analysis; assay type: ADME, cell-based
# [2] = Effective permeability of compound at 500 uM incubated for 18 hrs by […] method; assay type: ADME; conditions: read-out: Peff
# How it was run: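 PAMPA-BBB: donor contained compound at 500 µM final in PBS pH 7.4 with 20% v/v MeOH. Incubated 18 h. Donor and acceptor concentrations measured by HPLC; effective permeability Pe (cm/s) calculated.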
# [3] = tested on: PC-12; assay: Inhibition of MPP+ induced ROS production in rat PC-12 cells at 50 uM preincubated with compound for 24 hrs followed by MPP+ treatment for 24 hrs by DCFH-DA staining based fluorescence method; assay type: functional, cell-based; conditions: time 48.0 hrs
# [4] = tested on: PC-12; assay: Inhibition of MPP+ induced GSH level in rat PC-12 cells at 50 uM preincubated with compound for 24 hrs followed by MPP+ treatment for 24 hrs by DTNB reagent based analysis; assay type: functional, cell-based; conditions: time 48.0 hrs
# [5] = tested on: PC-12; assay: Upregulation of xCT expression in MPP+ induced rat PC-12 cells at 50 nM pretreated with compound for 24 hrs followed by MPP+ stimulation and measured after 6 hrs; assay type: functional, cell-based; conditions: time 30.0 hrs
# [6] = tested on: PC-12; assay: Upregulation of Gpx expression in MPP+ induced rat PC-12 cells at 50 nM pretreated with compound for 24 hrs followed by MPP+ stimulation and measured after 6 hrs; assay type: functional, cell-based; conditions: time 30.0 hrs
Papp A→B at 3 h [1] [×10⁻⁶ cm/s],"Papp at 18 h, 500 µM [2] [×10⁻⁶ cm/s]",SMILES,inhibition [3],inhibition [4],Activity [5],Activity [6]
3.5,1.42,COC(=O)[C@H](Cc1ccc(O)c(O)c1)NC(=O)[C@H](CCSC)NC(C)=O (Ac-Met-[Dopa]-OMe),,,,
50.3,,NC(=O)N1c2ccccc2C=Cc2ccccc21 [CARBAMAZEPINE],,,,
27.4,,COCCc1ccc(OCC(O)CNC(C)C)cc1 (stereo not given) [METOPROLOL],,,,
0.82,0.75,N[C@@H](Cc1ccc(O)c(O)c1)C(=O)O [LEVODOPA],Active,inactive,Active,Active
